Assay results collected from several papers.
Each line is one published result; the experiments were not run side by side.
Cell line: HEK293
Observed: cell growth or viability

Compound	method	tested at	time	measurement	value
O=C(Nc1cccc(C(F)(F)F)c1)c1cccc(C(F)(F)F)c1	resazurin	–	48 h	CC50	15.6 µM
NNC(=O)c1cn(Cc2ccccc2)c2ccc(Oc3ccccc3)cc2c1=O	resazurin	–	48 h	CC50	> 20 µM
CCCc1cc(=O)oc2cc(OCc3cc(=O)c(O)co3)ccc12	CCK-8	12 µM	24 h	viability	97.9%
O=C(N/N=C/c1ccc([N+](=O)[O-])o1)c1cn(Cc2ccccc2)c2ccc([N+](=O)[O-])cc2c1=O	resazurin	–	48 h	CC50	> 20 µM
O=C1C(NCCc2ccc(O)cc2)=CC2=NCCc3c[nH]c1c32	MTT	–	72 h	CC50	3 µM
COc1ccc2c(c1)c(=O)c(C(=O)NN)cn2Cc1ccccc1	resazurin	–	48 h	CC50	> 20 µM
COC(CNC1=CC2=NCCc3c[nH]c(c32)C1=O)c1c[nH]c2ccccc12 (stereo not drawn)	MTT	–	72 h	CC50	4 µM
O=C(Nc1ccc(C(F)(F)F)nn1)c1cccc(C(F)(F)F)c1	resazurin	–	48 h	CC50	> 20 µM
Cn1cc2c3c1C(=O)C(NCCc1ccc(O)cc1)=CC3=NCC2	MTT	–	72 h	CC50	2.5 µM
O=C(Nc1ccc(Br)nn1)c1cccc(F)c1	resazurin	–	48 h	CC50	> 20 µM
O=C1C=C2NCCc3c[nH]c(c32)C1=O	MTT	–	72 h	CC50	50 µM
Cc1ccc(Cn2cc(C(=O)N/N=C/c3ccc([N+](=O)[O-])o3)c(=O)c3cc([N+](=O)[O-])ccc32)cc1	resazurin	–	48 h	CC50	> 20 µM
O=C(Nc1cccc([N+](=O)[O-])c1)c1cccc(C(F)(F)F)c1	resazurin	–	48 h	CC50	> 20 µM
O=C1c2[nH]cc3c2C(=NCC3)c2c(-c3ccc(O)cc3)c[nH]c21	MTT	–	72 h	CC50	0.2 µM
CC(C)C[C@H](NC(=O)[C@H](Cc1ccccc1)NC(=O)c1cnccn1)B(O)O	resazurin	–	48 h	CC50	0.008 µM
